Data set [1] concerns Rattus norvegicus. The experiment in a line: Ability to decrease blood glucose levels in fasted rats at the dose of 0.6 mmol/kg was determined; No effect. In kind it is functional, organism-based. The method in brief:
(§1)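 Male Sprague–Dawley SIV-50 or Mus Rattus rats (160–200 g), 6–12 per group, fasted overnight. Oral tube dosing as neutral aqueous solution or 1:1 Cremophor EL/water emulsion, 10 mL/kg. Retro-orbital blood taken before and at 2, 4 and 6 h; glucose measured enzymatically (HK/G6PDH). Change expressed relative to controls; two-sided Student's t test.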

Data set [2] concerns Rattus norvegicus. As to the kind of experiment: Ability to decrease blood glucose levels in fasted rats at the dose of 0.6 mmol/kg was determined. The data set is classed as functional. The method in brief: as §1
The nature of data set [3]: Tested for its effect on hepatic epoxide hydrolase; No significant inhibition up to 1e-3 mol/L.
The nature of data set [4]: Compound was tested for its lethality in mice when administered perorally. To be noted: mouse, in vivo, po. In kind it is ADME, organism-based. The gist of the method:
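Groups of five female NMR mice (22-26 g), water ad libitum, food reduced to 50 g/kg body weight 18 h before dosing; single oral administration.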

The species named for data set [5] is Rattus norvegicus. The experiment in a line: Effective dose at which 50% of the rats show at least a 25% decrease of blood glucose levels compared to controls. In kind it is functional. The gist of the method:
(§2)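 Overnight-fasted male rats (Sprague–Dawley SIV-50 or Mus Rattus, 160–200 g), 6–12 per group, dosed orally at 10 mL/kg as neutral aqueous solution or 1:1 Cremophor EL/water emulsion. Retro-orbital blood glucose by HK/G6PDH before and 2, 4, 6 h post-dose. ED50 (25%) = dose at which 50% of rats show ≥25% fall versus controls. Derived by linear or log-linear regression over at least four doses.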

The species entered for data set [6] is Rattus norvegicus. As to the kind of experiment: Effective dose at which 50% of the rats show at least a 25% decrease of blood glucose levels compared to controls; Not feasible. In kind it is functional, organism-based. The method in brief: as §2
Data set [7] is filed under the species Rattus norvegicus. As to the kind of experiment: Effective dose at which 50% of the rats show at least a 25% decrease of blood glucose levels compared to controls; Reverse effect at higher dose.

Molecules are shown by their SMILES. Calls of active or inactive are those of the source. The calls are words filed in the database; no cut-off is given here. Bounds are passed on as bounds.

On to `NC(=O)C1(CCCc2ccccc2)CO1` (stereo not given), for which the Decrease result with Rattus norvegicus [1] was “inactive”.
One may read the LD50 as the dose expected to kill half of the subjects tested. For orientation: ED50 means the midpoint of the dose-response relation. In the case of `CCOC(=O)C1(CCCc2ccc(Cl)cc2)CO1` (stereo not given), the Decrease in the data set on Rattus norvegicus [2] was under 30%. Besides, in data set [3], the Effect entry is “No significant inhibition up to 1e-3 mol/L”. For the same molecule, the median lethal dose (LD50) in data set [4] amounted to 2720 µmol/kg. In the data set filed under Rattus norvegicus [5], this molecule displayed an ED50 of 200 µmol/kg.
The like results for `CCOC(=O)C1(CCCc2cccc(C(F)(F)F)c2)CO1` (stereo not given) were, in that order, under 47%, “No significant inhibition up to 1e-3 mol/L”, 860 µmol/kg and 170 µmol/kg.
Turning to `CCOC(=O)C1(CCCc2ccc(Cl)cc2)OC12CCCCC2` (stereo not given), the Decrease result with Rattus norvegicus [1] is “inactive”.
As to `CCN(CC)C(=O)C1(CCCc2ccccc2)CO1` (stereo not given), the Decrease result with Rattus norvegicus [1] was “inactive”.
As to `CCOC(=O)C1(Cc2ccccc2)CO1` (stereo not given), in the data set with Rattus norvegicus [1], the Decrease entry was “inactive”. In addition, in data set [3], the Effect result is “No significant inhibition up to 1e-3 mol/L”.
On to `CCOC(=O)C1(CCCc2ccc(C(C)(C)C)cc2)CO1` (stereo not given), for which, in the data set with Rattus norvegicus [1], the Decrease entry was “inactive”.
Still for that read-out and setting: with `CCOC(=O)C1(CCCc2cc(Cl)ccc2OC)CO1` (stereo not given) the entry was “inactive”.
The same measure, in the same setting: with `CCOC(=O)C1OC1CCc1ccccc1` (stereo not given) the entry was “inactive”.
In turn, `CCOC(=O)C1(CCCc2ccccc2Cl)CO1` (stereo not given) came in with a Decrease in the data set on Rattus norvegicus [2] of under 11%.
In the case of `O=C([O-])C1(CCCCCc2ccc(Cl)cc2)CO1.[Na+]` (stereo not given), the Decrease in the data set on Rattus norvegicus [2] is 80%. Moreover, the Effect result in data set [3] was “No significant inhibition up to 1e-3 mol/L”. In data set [4], this molecule came in with an LD50 of 1640 µmol/kg. The molecule further displayed a median effective dose (ED50) in the data set filed under Rattus norvegicus [5] of 30 µmol/kg.
Regarding `CCOC(=O)C1(CCCc2ccc(F)cc2)CO1` (stereo not given), the Decrease in the data set on Rattus norvegicus [2] was under 37%. In data set [4], this molecule registered an LD50 of 3960 µmol/kg.
Consider `CCOC(=O)C1(CCCc2cccc(Cl)c2)CO1` (stereo not given), for which the Decrease in the data set on Rattus norvegicus [2] is under 26%. The molecule also returned an ED50 in the data set listed under Rattus norvegicus [5] of 680 µmol/kg.
For the molecule `COC(=O)C1OC1CCCc1ccccc1` (stereo not given), in the data set on Rattus norvegicus [1], the Decrease entry was “inactive”.
As for `O=C([O-])C1(CCCCCc2ccccc2)CO1.[Na+]` (stereo not given), the Decrease in the data set with Rattus norvegicus [2] was under 29%. The ED50 result in the data set listed under Rattus norvegicus [6] is “inactive”. Moreover, the Effect result in data set [3] was “No significant inhibition up to 1e-3 mol/L”. In data set [4], this molecule showed an LD50 of 1060 µmol/kg.
In the data set with Rattus norvegicus [2], `CCOC(=O)C1(CCCCCCc2ccccc2)CO1` (stereo not given) had a Decrease of 24%. In the data set listed under Rattus norvegicus [6], the ED50 result is “inactive”.
`CCNC(=O)C1(CCCc2ccccc2)CO1` (stereo not given): the Decrease entry with Rattus norvegicus [1] was “inactive”.
In turn, `O=C([O-])C1(CCCc2cccc(C(F)(F)F)c2)CO1.[Na+]` (stereo not given) gave a Decrease in the data set on Rattus norvegicus [2] of under 77%. Moreover, the Effect result in data set [3] is “No significant inhibition up to 1e-3 mol/L”. Further, the ED50 in the data set listed under Rattus norvegicus [5] stood at 80 µmol/kg.
As for `CCOC(=O)C1(CCCCCCCCc2ccccc2)CO1` (stereo not given), in the data set with Rattus norvegicus [1], the Decrease result is “inactive”.
Turning to `CCOC(=O)C1(CCCc2ccc(OC)cc2)CO1` (stereo not given), in the data set on Rattus norvegicus [1], the Decrease result is “inactive”.
Turning to `CCOC(=O)C1(CCCCCCCc2ccccc2)CO1` (stereo not given), the Decrease in the data set with Rattus norvegicus [2] is reported as 18%. For the same molecule, the ED50 entry in the data set listed under Rattus norvegicus [6] is “inactive”.
On to `CCOC(=O)C1(CCCc2ccccc2)OC1(C)C` (stereo not given), for which, in the data set on Rattus norvegicus [1], the Decrease entry is “inactive”.
The molecule `O=C([O-])C1(CCCc2ccc(Cl)cc2)CO1.[Na+]` (stereo not given) had a Decrease with Rattus norvegicus [2] of under 68%. Further, it took a dose of 180 µmol/kg to reach the 50% effect level in the data set listed under Rattus norvegicus [5] (ED50).
`CCOC(=O)C1(CCCc2ccc(C)cc2)CO1` (stereo not given) came in with a Decrease with Rattus norvegicus [2] of under 27%. Further, the Effect result in data set [3] was “No significant inhibition up to 1e-3 mol/L”.
In the case of `CCOC(=O)C1(CCc2ccccc2)CO1` (stereo not given), the Decrease entry with Rattus norvegicus [1] is “inactive”. In addition, in data set [3], the Effect result is “No significant inhibition up to 1e-3 mol/L”.
Take `CCOC(=O)C1(CCCc2ccccc2)CO1` (stereo not given): the Decrease in the data set on Rattus norvegicus [2] was under 19%. Further, in data set [3], the Effect entry was “No significant inhibition up to 1e-3 mol/L”. Besides, the ED50 in the data set filed under Rattus norvegicus [5] worked out at 1170 µmol/kg.
With `CCOC(=O)C1(CCCc2ccc(Cl)cc2)OC1(C)C` (stereo not given), the Decrease in the data set with Rattus norvegicus [2] is listed as 10%.
In the data set with Rattus norvegicus [2], `CCOC(=O)C1(CCCCCc2ccccc2)CO1` (stereo not given) came in with a Decrease of under 18%. In data set [3], the Effect entry was “No significant inhibition up to 1e-3 mol/L”. In data set [4], this molecule showed an LD50 of 880 µmol/kg. In addition, in the data set listed under Rattus norvegicus [7], the 50% effective dose (ED50) amounted to 80 µmol/kg.
Take `CCOC(=O)C1(CCCc2ccc(Cl)c(Cl)c2)CO1` (stereo not given): the Decrease with Rattus norvegicus [2] is on record as under 29%. Also, the Effect entry in data set [3] was “No significant inhibition up to 1e-3 mol/L”. In data set [4], this molecule returned an LD50 of 2870 µmol/kg. Besides, in the data set listed under Rattus norvegicus [5], the ED50 turned out to be 330 µmol/kg.
The molecule `CCOC(=O)C1(CCCCCc2ccc(Cl)cc2)CO1` (stereo not given) had a Decrease in the data set on Rattus norvegicus [2] of 80%. Moreover, the Effect entry in data set [3] is “No significant inhibition up to 1e-3 mol/L”. This molecule came in with a 50% lethal dose (LD50) in data set [4] of 930 µmol/kg. Besides, the 50% effective dose (ED50) in the data set filed under Rattus norvegicus [5] was 20 µmol/kg.
`CCOC(=O)C1(CCCCCCCc2ccc(Cl)cc2)CO1` (stereo not given) showed a Decrease in the data set on Rattus norvegicus [2] of under 49%. The LD50 in data set [4] was 950 µmol/kg. Moreover, the median effective dose (ED50) in the data set listed under Rattus norvegicus [5] came to 270 µmol/kg.
`CCOC(=O)C1(CCCCc2ccccc2)CO1` (stereo not given) yielded a Decrease with Rattus norvegicus [2] of under 44%. In data set [3], the Effect entry is “No significant inhibition up to 1e-3 mol/L”. The molecule also registered an ED50 in the data set listed under Rattus norvegicus [5] of 600 µmol/kg.
On to `CCOC(=O)C1(CCCc2ccccc2)OC12CCCCC2` (stereo not given), for which the Decrease result with Rattus norvegicus [1] is “inactive”.

The record behind these values is ChEMBL document CHEMBL1121998, “Synthesis and hypoglycemic activity of phenylalkyloxiranecarboxylic acid derivatives” (J Med Chem, 1982).
